An excerpt weighted towards active compounds, which were near 4.1% of everything screened.
MEKK3 PB1 HTS – MEKK3-MEK5 PB1 interaction, increase or decrease; AID 1529; bead-based flow cytometry, Alexa488-MEK5 binding to MEKK3; actives lie on both sides; 0 = blocked by unlabeled MEK5, 100 = vehicle; hit rate 1.4% among 290,000; Q99759; binding response (% of control), % at 10 µM;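 active = binding response more than 3 SD above or below the average of its plate-row segment, actives on both sides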;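 note: Alexa488 bead fluorescence after subtracting the streptavidin-only scavenger bead signal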
Target sequence (Q99759 whole entry, looked up): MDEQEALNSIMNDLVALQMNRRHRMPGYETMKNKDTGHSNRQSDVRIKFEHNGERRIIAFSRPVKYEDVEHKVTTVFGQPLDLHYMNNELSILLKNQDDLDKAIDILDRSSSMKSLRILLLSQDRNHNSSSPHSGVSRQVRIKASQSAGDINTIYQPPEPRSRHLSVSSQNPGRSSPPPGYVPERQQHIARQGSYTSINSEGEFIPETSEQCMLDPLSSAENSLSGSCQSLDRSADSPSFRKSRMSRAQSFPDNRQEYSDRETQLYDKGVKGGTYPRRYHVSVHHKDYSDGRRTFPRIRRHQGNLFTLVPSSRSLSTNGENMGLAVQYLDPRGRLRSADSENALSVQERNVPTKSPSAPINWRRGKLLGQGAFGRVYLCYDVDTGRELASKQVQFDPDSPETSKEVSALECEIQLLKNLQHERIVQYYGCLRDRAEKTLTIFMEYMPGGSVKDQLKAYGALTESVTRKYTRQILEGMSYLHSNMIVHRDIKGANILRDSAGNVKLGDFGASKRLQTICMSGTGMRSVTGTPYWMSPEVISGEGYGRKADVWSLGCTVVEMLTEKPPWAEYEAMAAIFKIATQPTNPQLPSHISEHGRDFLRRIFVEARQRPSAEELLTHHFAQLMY
MEKK2 WT-MEK5 – raises or lowers MEK5 binding to wildtype human MEKK2 PB1 domain; Q9Y2U5; bead flow cytometry, Alexa488-MEK5 binding to MEKK2 WT; actives lie on both sides; binding response (% of control), % at 10 µM; hit rate 1.1% among 290,000; in the data active = binding response below about 67% or above about 130%
DNA FID counter-1 – displaces DNA intercalator in HCV helicase counter-screen; DNA fluorescent intercalator displacement, fluorescence; hit rate 0.17% among 290,000; inhibition, % at 7.9 µM;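 note: 0% = vehicle and 100% = reference compound; higher means more ethidium bromide displaced from hairpin DNA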
MEKK2 mut-MEK5 – signal of MEK5 binding to mutant human MEKK2 PB1 domain | bead flow cytometry, Alexa488-MEK5 binding to MEKK2 mutant | percent response, % at 10 µM | hit rate 0.35% among 290,000; in the data active = percent response above about 24%, passing the limit was not always enough
NS3 helicase inh – blocks Hepatitis C virus NS3 helicase unwinding; NS3 helicase DNA unwinding, Cy5 molecular beacon fluorescence; hit rate 0.56% among 290,000; inhibition, % at 10.9 µM;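 active = inhibition above the mean of all tested compounds plus 3 SD, set per campaign, cut at about 35% in these data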;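 note: 0% = DMSO wells and 100% = thioflavine S control wells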
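assay system = NS3 helicase fragment of HCV | buffer or medium = MOPS pH 6.5, MgCl2, DTT, Tween20, BSA | timing = 60 min unwinding reaction at 25 °C after ATP addition | signal = Cy5 beacon fluorescence read at start and 1 h | read-out basis = % inhibition of unwinding | control set = low DMSO, high thioflavine S at 110 µM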
T cruzi repl – T. cruzi replication inhibition. T. cruzi beta-gal in NIH3T3, luminescence, 90 h. inhibition, % (concentration not given with the values). hit rate 1.4% among 300,000;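 active = mean inhibition across valid replicates above about 55%, limit read from the data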;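 note: signal also drops with host cell toxicity which is not excluded here; 0% = plate median of DMSO wells and 100% = zero luminescence signal; higher percent means less beta-gal luminescence so fewer parasites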
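Incubation – ≥90 h infection period, 3 h prior cell attachment · System – NIH/3T3 fibroblasts plus reporter T. cruzi · Doses – compound pinned at 50 nL/well, DMSO · Read-out basis – percent inhibition of parasite-derived β-gal signal · Signal – luminescent β-galactosidase signal after 60 min lysis · Also added – 5000 T. cruzi trypomastigotes/well · Medium – Low-serum DMEM with 2% FBS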
NS3 helicase cf – confirmation of Hepatitis C virus NS3 helicase inhibitors; shares compounds with NS3 helicase inh; NS3 helicase DNA unwinding, Cy5 molecular beacon fluorescence; inhibition, % at 10.9 µM; hit rate 31% among 1,600; AID 1943;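 active = inhibition above the mean of all tested compounds plus 3 SD, cutoff set per campaign, cut at about 36% in these data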
DNA FID counter-2 – intercalator displacement, NS3 helicase counter-screen | inhibition, % at 7.9 µM | DNA fluorescent intercalator displacement, fluorescence | shares compounds with NS3 helicase inh | hit rate 4% among 1,600 | AID 1945;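 note: 0% = vehicle and 100% = reference compound; higher means more displacement of ethidium bromide from the DNA hairpin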
Starred values were filed as active, the others as inactive; . = not tested or not shown. Cut-off read from the data, not from the text of the source, unless noted: active = inhibition above about 37%; inactive = the rest.

SMILES	MEKK3 PB1 HTS	MEKK2 WT-MEK5	DNA FID counter-1	MEKK2 mut-MEK5	NS3 helicase inh	T cruzi repl	NS3 helicase cf	DNA FID counter-2
O=C(NNC1CC(=O)N(c2ccc(Cl)cc2)C1=O)c1ccccc1Cl (stereo not drawn)	98	96	-18	-5	38*	-1	-14	-6
O=c1cc(-c2ccco2)nc(SCc2cccc(Cl)c2)[nH]1	99	-8.0*	-20	-4	45*	-7	9	-9
Cc1nn(Cc2ccccc2)c(Cl)c1/C=C/C(=O)OCC(=O)N(C)C1CCS(=O)(=O)C1 (stereo not drawn)	102	104	-21	-4	46*	-2	-12	-20
O=C(O)c1ccc(Cl)c2c1C1C=CCC1C(c1ccccn1)N2 (stereo not drawn)	102	104	-18	6	63*	-16	75*	7
CCOc1ncccc1C(=O)NNC(=O)c1cccc(S(=O)(=O)Nc2ccc(OC)cc2)c1	98	101	-21	6	-4	5	.	.
CCCCC(=NCCc1c(C)[nH]c2ccc(OC)cc12)C1=C(O)CC(c2ccccc2)CC1=O (stereo not drawn)	98	96	-12	0	-8	50	.	.
COc1ccc(OCc2cc(C(=O)NC3CCOC(C)(C)C3)no2)c2ccccc12 (stereo not drawn)	95	98	-10	5	47*	2	-19	-35
COc1ccc(-n2c(SCC(=O)Nc3ccc(C(=O)O)cc3)nnc2-c2cccs2)cc1	102	103	-40	0	64*	-7	-5	-24
COc1ccc(C(=O)Oc2ccc(/C=N/Nc3ccc(Cl)c(C(=O)O)c3)cc2OC)cc1	104	103	15	0	-18	-11	.	.
C#CCOc1c(/C=C\c2nc(O)c([N+](=O)[O-])c(=O)[nH]2)cc(Br)cc1OC	104	107	-17	7	45*	12	26	4
COc1ccc(C(=O)Nc2ccc(NC(=O)CSc3nnc(-c4ccncc4)n3C)cc2)cc1	100	102	-29	4	36*	-12	-3	-7
Nc1nc(O)c(N=Nc2ccc(S(N)(=O)=O)cc2)c(=O)[nH]1	104	103	3	6	4	-5	.	.
CCN(C(=O)CCS(=O)(=O)c1cccc2nonc12)c1ccc(C)c(C)c1	103	101	-32	3	-4	13	.	.
O=c1nc(/C=C/c2cc([N+](=O)[O-])ccc2Cl)cc(C(F)(F)F)[nH]1	95	101	-4	0	10	-20	.	.
COc1ccc(C2NC(C(=O)O)Cc3c2[nH]c2ccccc32)cc1CN1CCN(c2ccc(F)cc2)CC1 (stereo not drawn)	93	120	-4	5	-31	23	.	.
Cc1cc(=O)oc2cc(OCC(=O)NC(Cc3c[nH]c4ccc(O)cc34)C(=O)O)c(Cl)cc12 (stereo not drawn)	96	95	-24	0	40*	-10	0	-24
COc1ccccc1N1CCN(CC(=O)Nc2c(C)n(C)n(-c3ccccc3)c2=O)CC1	99	94	-12	-3	-20	-5	.	.
Cc1ccc(NC(=O)CCS(=O)(=O)c2cccc3nonc23)cc1Cl	101	96	6	-7	42*	2	-11	3
CC1=NN(C(N)=S)C(=O)C1N=Nc1ccc(Br)cc1 (stereo not drawn)	106	108	-12	-1	41*	-31	-10	11
COc1cc(NS(=O)(=O)c2ccc(NC(=S)NC(=O)c3ccc(F)cc3)cc2)nc(OC)n1	95	94	-34	-4	40*	8	27	-13
CN(Cc1ccccc1)CC(O)COc1ccc(CNCc2nccn2C)cc1 (stereo not drawn)	99	114	26	8	-5	11	.	.
CCc1cccc(NC(=O)Cn2cc(C=O)c3ccccc32)c1	103	87	5	-11	9	-4	.	.
CC1CCN(c2ccccc2NC(=O)c2ccc(Br)o2)CC1	100	95	-29	-2	4	15	.	.
c1coc(-c2nc(-c3ccco3)c(-c3ccco3)nc2-c2ccco2)c1	81	72	22	-17	116*	-1	93*	38*
COC(=O)c1sc(NC(=O)c2cc(C)on2)nc1C	101	97	-5	-4	-1	-23	.	.
SMILES	MEKK3 PB1 HTS	MEKK2 WT-MEK5	DNA FID counter-1	MEKK2 mut-MEK5	NS3 helicase inh	T cruzi repl	NS3 helicase cf	DNA FID counter-2
Cc1coc2c(C)c3oc(=O)c(CCC(=O)NCCCn4ccnc4)c(C)c3cc12	96	104	22	-2	-36	15	.	.
CCOC(=O)/C(C(C)=O)=C1\OC(=O)c2ccccc21	99	99	-8	6	44*	-22	-7	7
CCCC(=O)N/N=C1\CS(=O)(=O)N(C)c2ccsc21	101	101	-5	-4	0	4	.	.
CCOC(=O)Cc1csc(NC(=O)c2sc3nc4c(C)cc(C)cc4cc3c2N)n1	98	87	-3	3	38*	-21	-11	-25
COCCCNCC(O)COc1cccc2[nH]c(C)cc12 (stereo not drawn)	96	90	6	-8	-5	-7	.	.
CCOC(=O)/C=C/C(=O)OCc1csc(CC(=O)Nc2ccccc2C)n1	99	97	-39	12	38*	-2	-19	-25
CCCNC(=O)COC(=O)c1ccc(S(=O)(=O)N2CCCC2)cc1	99	92	-6	-7	50*	-5	-10	-4
CC(=O)C1=C(O)C(=O)N(c2ccc(Br)cc2)C1c1cccc(F)c1 (stereo not drawn)	104	102	-29	2	37*	19	31	4
CC(C)NC(=S)Nc1ccc2nc3n(c(=O)c2c1)CCCCC3	105	105	-5	1	-1	-11	.	.
Cn1ccc(C(=O)Oc2ccc(C(=O)Nc3ccc(F)cc3F)cc2)n1	71	72	-6	-17	-5	-17	.	.
O=C(C1=C(O)C(=O)N(CC2CCCO2)C1c1ccccc1)c1ccco1 (stereo not drawn)	99	101	-16	1	16	-5	.	.
COc1ccc(C(=O)N/C(=C/c2cccnc2)C(=O)N2CCN(C)CC2)cc1OC	95	96	6	-2	15	-6	.	.
Cc1ccc(C(=O)C2=C(O)C(=O)N(Cc3cccnc3)C2c2ccc(Br)cc2)o1 (stereo not drawn)	106	110	-51	8	40*	-5	-20	-43
COc1ccc(S(=O)(=O)N(Cc2ccco2)Cc2cc3ccccc3[nH]c2=O)cc1	100	101	-33	9	-2	19	.	.
